# Published values pooled from the literature.
# Compare with care: the assays were run in different laboratories.
# Oprm1: Mu-type opioid receptor (Oprm1, Rattus norvegicus, UniProt P33535)
Structure (SMILES),target,assay,conditions,measurement,value
CC(C)(C)c1nc(-c2cccc(NS(=O)(=O)c3c(F)cccc3F)c2F)c(-c2ccnc(N)n2)s1,"Tau-tubulin kinase 1 (TTBK1, Homo sapiens, UniProt Q5TCY1)","enzyme activity, inhibitor, radiometric",1 µM,remaining activity,89%
Cn1cc(-c2cc(F)cc(N3CCn4c(cc5c4CCCC5)C3=O)c2CO)cc(Nc2ccc(N3CCN(C4COC4)CC3)cn2)c1=O,"Phosphatidylinositol 4-kinase alpha (PI4KA, Homo sapiens, UniProt P42356)","enzyme activity, inhibitor",0.1 µM,inhibition,6%
Nc1ncc(-c2nc(N3CCOCC3)nc(N3CCOCC3)n2)c(C(F)F)n1,"Mast/stem cell growth factor receptor Kit (KIT, Homo sapiens, UniProt P10721, A829P)","binding, competition with immobilised ligand",10 µM,remaining binding,80%
OC[C@H]1CNCCN1C[C@@H]1CCCN1C[C@H](CC1CCCCC1)N1CCN(CCC23CC4CC(CC(C4)C2)C3)[C@H](Cc2ccc(O)cc2)C1,Oprm1,"ligand displacement, radioligand","0.5 µM, 1 h, pH 7.5, cell membranes",remaining binding,108%
Cn1cc(-c2cccc(N3CCc4c(sc5c4CC(C)(C)C5)C3=O)c2CO)cc(Nc2ccncn2)c1=O,"Mast/stem cell growth factor receptor Kit (KIT, Homo sapiens, UniProt P10721, T670I)","enzyme activity, inhibitor",1 µM,inhibition,0%
CCCC[C@H]1CNCCN1C[C@@H]1CCCN1C[C@@H](Cc1ccc2ccccc2c1)N1CCN(CCC23CC4CC(CC(C4)C2)C3)[C@H]([C@@H](C)O)C1,Oprm1,"ligand displacement, radioligand","0.5 µM, 1 h, pH 7.5, cell membranes",remaining binding,102%
Cc1nn(C)cc1-c1nc2c(N3CCN(Cc4ccc(Cl)cc4)CC3)c(Cl)cnc2[nH]1,"Atypical kinase COQ8A, mitochondrial (COQ8A, Homo sapiens, UniProt Q8NI60)","binding, competition with immobilised ligand",1 µM,remaining binding,80%
C[C@@H](O)[C@@H]1CN([C@H](Cc2ccc3ccccc3c2)CN2CCC[C@H]2CN2CCNC[C@@H]2Cc2ccc3ccccc3c2)CCN1CCc1ccc(Cl)c(Cl)c1,Oprm1,"ligand displacement, radioligand","0.5 µM, 1 h, pH 7.5, cell membranes",remaining binding,109%
C#Cc1n[nH]c2c(-c3cn(C(C)c4ccccn4)c(=O)[nH]c3=O)cc(F)cc12 (stereo not drawn),"Vascular endothelial growth factor receptor 1 (FLT1, Homo sapiens, UniProt P17948)","enzyme activity, inhibitor",1 µM,inhibition,-3.1%
COc1ncccc1-c1cnn2ccc(N3CCN(C(=O)OC(C)C)CC3)nc12,"Mitogen-activated protein kinase kinase kinase 19 (MAP3K19, Homo sapiens, UniProt Q56UN5)","binding, competition with immobilised ligand",1 µM,remaining binding,100%
C[C@@H](O)[C@@H]1CN([C@H](Cc2ccc3ccccc3c2)CN2CCC[C@H]2CN2CCNC[C@@H]2Cc2ccc3ccccc3c2)CCN1CCC12CC3CC(CC(C3)C1)C2,Oprm1,"ligand displacement, radioligand","0.5 µM, 1 h, pH 7.5, cell membranes",remaining binding,107%
O=C(c1cc(O)c(O)c([N+](=O)[O-])c1)c1ccccc1F,"Transthyretin (TTR, Homo sapiens, UniProt P02766)","binding, SPR",,koff,0.132 s⁻¹
